Series [1] has as its system Escherichia coli. Put plainly: Synergistic antibacterial activity against Escherichia coli TG1 transformed with IncX3 plasmid expressing blaNDM-1 assessed as fractional inhibitory concentration index in presence of meropenem incubated for overnight by CLSI protocol based assay. The series is classed as functional. The following applies: time 12 hrs. The method in brief:
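FIC index from MICs of compound alone, meropenem alone, and the 1:1 (mass) compound–meropenem combination, read by eye after overnight incubation in a CLSI-based assay. FIC index = MICcombo/MICcpd + MICcombo/MICMem. FIC index ≤0.5 counted as synergy. At least triplicate assays. Clinical NDM-1 isolates for 17-39; E. coli TG1 carrying the IncX3 blaNDM-1 plasmid for 15.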

The test system of series [2] is Escherichia coli. In words: Potentiation of meropenem-induced antibacterial activity against Escherichia coli TG1 transformed with IncX3 plasmid expressing blaNDM-1 assessed as bacterial growth inhibition by measuring meropenem MIC incubated for overnight by CLSI protocol based assay. The series is classed as functional. As to conditions: time 12 hrs.
Series [3] is described as follows: Growth inhibition of Escherichia coli TG1 transformed with IncX3 plasmid expressing blaNDM-1 incubated for overnight by CLSI protocol based assay. The following applies: 12 h.
In series [4] the test system is Escherichia coli. Put plainly: Synergistic antibacterial activity against Escherichia coli TG1 transformed with IncX3 plasmid expressing blaNDM-1 assessed as ratio of negative logarithm of fractional inhibitory concentration index to non-hydrogen atom in presence of meropenem incubated for overnight by CLSI protocol based assay. The series is classed as functional. As to conditions: time 12 hrs. The method in brief: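 In E. coli TG1 carrying the IncX3 blaNDM-1 plasmid, the FIC index was taken from overnight CLSI-based MICs of compound, meropenem and their 1:1 mass mixture, read by eye. Synergistic efficiency = −ln(FIC index) divided by the number of non-hydrogen atoms. At least triplicate assays.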

≈ marks a conversion by molar mass, not a printed value. A value given as a limit tells only on which side of the number the result lay.

With `O=C(NCCn1[se]c2ccccc2c1=O)OCc1ccccc1`, the “fractional inhibitory concentration index (FICI)” value in series [1] came to 0.375. The results for the MIC in series [2] and in series [3] were 16 µg/mL and “>= 128 ug ml-1”, respectively. For the same compound, the Ratio in series [4] is 0.043.

On to `C[C@H](C(=O)N[C@H](C)C(=O)O)n1[se]c2ccccc2c1=O`, for which the “fractional inhibitory concentration index (FICI)” value in series [1] came out at 0.375. Moreover, the MIC in series [2] was 16 µg/mL; in series [3] it was “>= 128 ug ml-1”. Also, the Ratio in series [4] was determined as 0.049.

Consider `O=c1c2ccccc2[se]n1CCC1CCOCC1`, for which the “fractional inhibitory concentration index (FICI)” value in series [1] was 0.188. The MIC in series [2] is 8 µg/mL; in series [3], “>= 128 ug ml-1”. Also, the Ratio in series [4] was 0.084.

Regarding `Cl.NCCCn1[se]c2ccccc2c1=O`, the “fractional inhibitory concentration index (FICI)” value in series [1] is on record as 0.281. Also, the MIC is 2 µg/mL in series [2] and 8 µg/mL in series [3]. Besides, the Ratio in series [4] is given as 0.091.

`O=c1c2ccccc2[se]n1-c1ccc(CO)cc1`: in series [1], the “fractional inhibitory concentration index (FICI)” value worked out at 0.375. Besides, the MIC in series [2] is 16 µg/mL; in series [3] it was “>= 128 ug ml-1”. Moreover, the Ratio in series [4] turned out to be 0.054.

In the case of `O=c1c2ccccc2[se]n1CCN1CCCCC1`, the “fractional inhibitory concentration index (FICI)” value in series [1] turned out to be 0.375. For the same compound, the results for the MIC in series [2] and in series [3] were 16 µg/mL and “>= 128 ug ml-1”, respectively. Moreover, in series [4], the Ratio is listed as 0.054.

Turning to `O=c1c2ccccc2[se]n1CCNCc1ccccc1`, in series [1], the “fractional inhibitory concentration index (FICI)” value is given as 0.188. In addition, the MIC in series [2] is 8 µg/mL; in series [3], “>= 128 ug ml-1”. For the same compound, the Ratio in series [4] was 0.084.

With `CCCC[n+]1ccn(CCCn2[se]c3ccccc3c2=O)c1`, the “fractional inhibitory concentration index (FICI)” value in series [1] was 0.188. Moreover, the results for the MIC in series [2] and in series [3] were 8 µg/mL and “>= 128 ug ml-1”, respectively. In series [4], the Ratio was found to be 0.076.

With `Cl.NCCn1[se]c2ccccc2c1=O`, the “fractional inhibitory concentration index (FICI)” value in series [1] came to 1.063. In addition, the MIC in series [2] and in series [3] was 4 µg/mL in each case. Also, the Ratio in series [4] was -0.005.

Consider `COc1ccc(-n2[se]c3ccccc3c2=O)cc1Cl`, for which, in series [1], the “fractional inhibitory concentration index (FICI)” value is given as 0.75. Also, the MIC is 32 µg/mL in series [2] and “>= 128 ug ml-1” in series [3]. Besides, the Ratio in series [4] turned out to be 0.015.

Regarding `O=C1CC[Se]N1c1ccccc1`, in series [1], the “fractional inhibitory concentration index (FICI)” value was 0.75. The MIC in series [2] was 32 µg/mL; in series [3] it was “>= 128 ug ml-1”. Besides, in series [4], the Ratio is given as 0.024.

On to `CC(C)(C)CC(=O)NCCn1[se]c2ccccc2c1=O`, for which, in series [1], the “fractional inhibitory concentration index (FICI)” value is 0.188. The MIC is 8 µg/mL in series [2] and “>= 128 ug ml-1” in series [3]. In addition, in series [4], the Ratio is given as 0.084.

On to `COP(=O)(NCCn1[se]c2ccccc2c1=O)OC`, for which the “fractional inhibitory concentration index (FICI)” value in series [1] came to 0.188. For the same compound, the MIC was 8 µg/mL in series [2] and “>= 128 ug ml-1” in series [3]. Further, the Ratio in series [4] was determined as 0.084.

Turning to `CCN(CC)CCCC(C)n1[se]c2ccccc2c1=O` (stereo unspecified), the “fractional inhibitory concentration index (FICI)” value in series [1] stood at 0.188. For the same compound, the MIC in series [2] was 8 µg/mL; in series [3] it was “>= 128 ug ml-1”. Besides, in series [4], the Ratio was found to be 0.084.

On to `CCN1CCC[C@@H]1Cn1[se]c2ccccc2c1=O`, for which the “fractional inhibitory concentration index (FICI)” value in series [1] is reported as 0.5. Moreover, the results for the MIC in series [2] and in series [3] were 16 µg/mL and 64 µg/mL (≈ 207 µM), respectively. Further, in series [4], the Ratio was found to be 0.039.

In the case of `CC(C)c1ccc(-n2[se]c3ccccc3c2=O)cc1`, the “fractional inhibitory concentration index (FICI)” value in series [1] is reported as 0.375. The MIC in series [2] is 16 µg/mL; in series [3], “>= 128 ug ml-1”. Besides, the Ratio in series [4] amounted to 0.052.

As to `CCN(CC)CCn1[se]c2ccccc2c1=O`, the “fractional inhibitory concentration index (FICI)” value in series [1] turned out to be 0.5. Also, the MIC in series [2] worked out at 16 µg/mL; in series [3] it was 64 µg/mL (≈ 215 µM). Further, in series [4], the Ratio was found to be 0.041.

On to `O=c1c2ccccc2[se]n1C1CCCCC1`, for which, in series [1], the “fractional inhibitory concentration index (FICI)” value is 0.25. For the same compound, the MIC in series [2] came out at 8 µg/mL; in series [3], 64 µg/mL (≈ 228 µM). The Ratio in series [4] worked out at 0.087.

In the case of `C#CCn1[se]c2ccccc2c1=O`, in series [1], the “fractional inhibitory concentration index (FICI)” value amounted to 0.25. The figures for the MIC in series [2] and in series [3] were 8 µg/mL and 64 µg/mL (≈ 271 µM), respectively. The Ratio in series [4] is 0.107.

For `CN(C)CCn1[se]c2ccccc2c1=O`, the “fractional inhibitory concentration index (FICI)” value in series [1] was determined as 0.375. In addition, the MIC is 16 µg/mL in series [2] and “>= 128 ug ml-1” in series [3]. The Ratio in series [4] is 0.065.

With `O=C(O)c1ccc(-n2[se]c3ccccc3c2=O)cc1`, the “fractional inhibitory concentration index (FICI)” value in series [1] is reported as 0.125. For the same compound, the results for the MIC in series [2] and in series [3] were 4 µg/mL and 64 µg/mL (≈ 201 µM), respectively. Moreover, in series [4], the Ratio amounted to 0.109.

In the case of `CCN1CCC[C@H]1Cn1[se]c2ccccc2c1=O`, in series [1], the “fractional inhibitory concentration index (FICI)” value is recorded as 0.5. Moreover, the MIC in series [2] turned out to be 16 µg/mL; in series [3], 64 µg/mL (≈ 207 µM). In series [4], the Ratio was determined as 0.039.

For the compound `O=c1c2ccccc2[se]n1Cc1cccc(-c2ccccc2)c1`, the “fractional inhibitory concentration index (FICI)” value in series [1] was 0.375. For the same compound, the MIC in series [2] was 16 µg/mL; in series [3] it was “>= 128 ug ml-1”. Besides, in series [4], the Ratio is 0.043.

In the case of `O=c1c2ccccc2[se]n1CCO`, in series [1], the “fractional inhibitory concentration index (FICI)” value is listed as 0.75. Moreover, the MIC amounted to 16 µg/mL in series [2] and 32 µg/mL (≈ 132 µM) in series [3]. In addition, the Ratio in series [4] amounted to 0.022.

For the compound `CC(C)(C)OC(=O)NCCCn1[se]c2ccccc2c1=O`, in series [1], the “fractional inhibitory concentration index (FICI)” value is listed as 0.188. Further, the values for the MIC in series [2] and in series [3] were 8 µg/mL and “>= 128 ug ml-1”, respectively. In series [4], the Ratio came out at 0.08.

Turning to `Cc1ccc(C(=O)NCCn2[se]c3ccccc3c2=O)cc1`, the “fractional inhibitory concentration index (FICI)” value in series [1] is recorded as 0.188. In addition, the MIC in series [2] was 8 µg/mL; in series [3], “>= 128 ug ml-1”. Further, the Ratio in series [4] came to 0.076.

Take `O=c1c2ccccc2[se]n1CCCn1ccnc1`: the “fractional inhibitory concentration index (FICI)” value in series [1] was 0.375. Moreover, the results for the MIC in series [2] and in series [3] were 16 µg/mL and “>= 128 ug ml-1”, respectively. The Ratio in series [4] is 0.054.

`CC(C)(OC(=O)NCCCn1[se]c2ccccc2c1=O)C(F)(F)F`: the “fractional inhibitory concentration index (FICI)” value in series [1] was found to be 0.188. In addition, the MIC was 8 µg/mL in series [2] and “>= 128 ug ml-1” in series [3]. The Ratio in series [4] is reported as 0.07.

As to `O=c1c2ccccc2[se]n1CCN1CCOCC1`, the “fractional inhibitory concentration index (FICI)” value in series [1] is on record as 0.5. Moreover, the MIC worked out at 16 µg/mL in series [2] and 64 µg/mL (≈ 206 µM) in series [3]. Moreover, the Ratio in series [4] is recorded as 0.039.

In series [3], `C[C@@H](O)[C@H]1C(=O)N2C(C(=O)O)=C(S[C@@H]3CN[C@H](C(=O)N(C)C)C3)[C@H](C)[C@H]12` [MEROPENEM] gave an MIC of 64 µg/mL (≈ 167 µM).

With `O=c1c2ccccc2[se]n1-c1ccc(Cl)cc1`, in series [1], the “fractional inhibitory concentration index (FICI)” value is reported as 0.094. In addition, the results for the MIC in series [2] and in series [3] were 4 µg/mL and “>= 128 ug ml-1”, respectively. The Ratio in series [4] was determined as 0.139.

The values are drawn from ChEMBL document CHEMBL4673212, “Investigation of synergistic antimicrobial effects of the drug combinations of meropenem and 1,2-benzisoselenazol-3(2H)-one derivatives on carbapenem-resistant Enterobacteriaceae producing NDM-1” (Eur J Med Chem, 2018).
